# Experimental data collected from several papers.
# Protocols differ between the studies behind these lines.
# Target: D(2) dopamine receptor (DRD2, Homo sapiens, UniProt P14416)
Structure (SMILES),effect on,mode,technique,cells,concentration,measurement,result
COc1ccc(N=Nc2ccc3[nH]cc(CCN(C)C)c3c2)cc1,ligand displacement,,radioligand,,10 µM,inhibition,< 50%
CNc1nc2cc(OCCCCN3CCC(c4cccc(Cl)c4Cl)CC3)ccc2s1,β-arrestin recruitment,agonist,,HTLA,,Emax,< 20%
CN(CCN1CCC(OC(=O)Nc2ccccc2-c2ccccc2)CC1)C(=O)c1ccc(CN2CCC(C(N)=O)CC2)cc1,ligand displacement,,radioligand,,1 µM,inhibition,-8%
Clc1ccc2c(C3CCN(CCc4c[nH]c5ccccc45)CC3)c[nH]c2c1,ligand displacement,,radioligand,,10 µM,inhibition,98%
C[C@H](C(=O)N[C@H]1COc2ccccc2[C@@H]1S(C)(=O)=O)c1ccc(F)cc1,cell-free assay,,,,10 µM,inhibition,-3%
COc1ccc(S(=O)(=O)N2CCCCC2)cc1C,ligand displacement,,radioligand,,10 µM,inhibition,< 30%
CCc1ccc(OCC(=O)N2CCN(Cc3ccc4c(c3)OCO4)CC2)c(Br)c1,enzyme activity,inhibitor,,,10 µM,inhibition,23.1%
COc1ccc(C(=O)NCc2cc(C(C)C)no2)cc1OC1CCN(C)CC1,ligand displacement,,radioligand,,10 µM,inhibition,18%
Cc1c(N2CCNCC2)nc2ccc(Br)cc2c1C(=O)NC[C@H](CCC(=O)O)c1ccccc1Cl,ligand displacement,,,,10 µM,inhibition,2.75%
COCc1c(-c2cc3cc(C)cc(OC)c3s2)c2c(N)ncnn2c1CN1CCNC(=O)C1,ligand displacement,,radioligand,,10 µM,inhibition,19%
CC(C)Cn1cnc2c(N)nc3ccccc3c21,ligand displacement,,radioligand,,10 µM,inhibition,14%
c1ccc(C(NCCNC(c2ccccc2)c2ccccc2)c2ccccc2)cc1,cell-free assay,,,,10 µM,inhibition,31%
OC(c1ccc(F)cc1)C(F)(F)CCN1CCC(O)(c2ccc(Cl)cc2)CC1 (racemic),ligand displacement,,radioligand,,10 µM,inhibition,> 50%
N#CC1(c2ccccn2)CCN(Cc2cc(C(=O)O)c(=O)n3ccccc23)CC1,cell-free assay,,,,10 µM,inhibition,-16.8%
CCN(CC)CCCC[C@H](NC(=O)[C@H](CC(C)C)NC(=O)[C@H](C)NC(=O)[C@H](Cc1ccccc1)NC(=O)c1ccc(C(C)(C)C)cc1)C(=O)N[C@@H](CO)C(=O)OC,ligand displacement,,radioligand,,10 µM,inhibition,40%
c1ccc(C2(N3CCCCC3)CCCCC2)cc1,enzyme activity,inhibitor,,,10 µM,inhibition,18.1%
